From ChEMBL document CHEMBL1144027, “Synthesis and antimycobacterial evaluation of newer 1-cyclopropyl-1,4-dihydro-6-fluoro-7-(substituted secondary amino)-8-methoxy-5-(sub)-4-oxoquinoline-3-carboxylic acids” (Bioorg Med Chem, 2008)
In brackets after ≈: the same amount, converted by molar mass.

Key:
[1] = tested on: Mycolicibacterium smegmatis; test: Antimycobacterial activity against Mycobacterium smegmatis MC2 by agar dilution method; type: functional
In short: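 Agar dilution in Middlebrook 7H11 agar with OADC, run along NCCLS-recommended lines; M. smegmatis ATCC 14468 (MC2); MIC determined in duplicate.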

Vero = test: Cytotoxicity against african green monkey Vero cells after 72 hrs by MTT assay; type: cell-based; conditions: Chlorocebus sabaeus
In short: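 Mammalian Vero cells exposed to compounds at 62.5 µg/ml for 72 h; viability read by cellular conversion of MTT to formazan (Cell Titer 96 non-radioactive proliferation assay).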

[2] = molecular target: DNA gyrase subunit B (Mycobacterium smegmatis (strain ATCC 700084 / mc(2)155), UniProt A0QNE0); test: Inhibition of Mycobacterium smegmatis MC2 DNA gyrase GyrB ATPase supercoiling activity; parameters: species or system Mycolicibacterium smegmatis
Chain of DNA gyrase subunit B (Mycobacterium smegmatis (strain ATCC 700084 / mc(2)155), UniProt A0QNE0) (A0QNE0 whole entry): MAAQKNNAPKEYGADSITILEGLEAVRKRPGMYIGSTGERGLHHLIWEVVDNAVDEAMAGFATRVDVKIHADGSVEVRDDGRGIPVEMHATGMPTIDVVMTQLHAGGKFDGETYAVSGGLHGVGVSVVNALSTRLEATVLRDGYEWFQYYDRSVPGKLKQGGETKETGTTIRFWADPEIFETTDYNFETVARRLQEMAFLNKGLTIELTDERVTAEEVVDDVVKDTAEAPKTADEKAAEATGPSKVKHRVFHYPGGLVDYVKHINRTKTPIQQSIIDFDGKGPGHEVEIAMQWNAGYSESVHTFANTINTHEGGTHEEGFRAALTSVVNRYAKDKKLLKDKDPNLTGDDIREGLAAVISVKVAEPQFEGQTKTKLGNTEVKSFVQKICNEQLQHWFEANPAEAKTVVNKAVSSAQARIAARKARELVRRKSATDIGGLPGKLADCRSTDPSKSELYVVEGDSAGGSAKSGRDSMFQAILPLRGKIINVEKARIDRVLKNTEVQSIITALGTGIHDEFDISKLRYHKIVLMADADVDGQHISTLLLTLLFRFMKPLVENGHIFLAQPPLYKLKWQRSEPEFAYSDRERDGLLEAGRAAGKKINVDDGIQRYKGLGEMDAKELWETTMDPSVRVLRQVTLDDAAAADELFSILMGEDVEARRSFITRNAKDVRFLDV
In short: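 Gyrase purified from M. smegmatis MC2 cells; compounds in DMSO pre-incubated with enzyme, then 400 ng relaxed pUC18 added in 35 mM Tris-HCl pH 7.5, 5 mM MgCl2, 25 mM K glutamate, 2 mM spermidine, 2 mM ATP, BSA, tRNA, 5% glycerol; 30 min; heat-stopped 65 °C 15 min; agarose gel, ethidium bromide staining; ciprofloxacin 10 µg/ml and 5% DMSO controls.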

[3] = tested on: Mycobacterium tuberculosis; test: Antimycobacterial activity against Mycobacterium tuberculosis H37Rv by agar dilution method; type: functional
In short: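 Agar dilution MIC on Middlebrook 7H11 agar with OADC, following the NCCLS-recommended approach, run in duplicate. The MDR clinical isolate was resistant to isoniazid, rifampicin, ethambutol and ofloxacin.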

Mus musculus [4] = test: Phototoxicity in Swiss albino mouse assessed as ear thickness at 140 mg/kg, po after 4 hrs of irradiation; type: organism-based; parameters: dose 140 mg/kg, route oral; conditions: in vivo
In short: (§1)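 Female Swiss albino mice (~2 months, 20-25 g), fasted ≥18 h, single 140 mg/kg oral gavage dose; groups of 6 (compound, lomefloxacin HCl 140 mg/kg, 0.5% carboxymethylcellulose vehicle 10 ml/kg); UV irradiation 4 h (~18 J/cm²) right after dosing; both ears scored for erythema, oedema, thickness pre-dose, at end of irradiation, and ~24-96 h; thickness given as mean of both ears ± SEM.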

Mus musculus [5] = test: Phototoxicity in Swiss albino mouse assessed as ear thickness at 140 mg/kg, po after 24 hrs of irradiation; type: organism-based; parameters: dose 140 mg/kg, route oral; conditions: in vivo; in short: as §1
Mus musculus [6] = test: Phototoxicity in Swiss albino mouse assessed as ear thickness at 140 mg/kg, po after 48 hrs of irradiation; type: organism-based; parameters: dose 140 mg/kg, route oral; conditions: in vivo; in short: as §1
Mus musculus [7] = test: Phototoxicity in Swiss albino mouse assessed as ear thickness at 140 mg/kg, po after 72 hrs of irradiation; type: organism-based; parameters: dose 140 mg/kg, route oral; conditions: in vivo; in short: as §1
Mus musculus [8] = test: Phototoxicity in Swiss albino mouse assessed as ear thickness at 140 mg/kg, po after 96 hrs of irradiation; type: organism-based; parameters: dose 140 mg/kg, route oral; conditions: in vivo; in short: as §1
Mus musculus [9] = test: Phototoxicity in Swiss albino mouse assessed as erythema incidence at 140 mg/kg, po after 24 hrs of irradiation; type: organism-based; parameters: dose 140 mg/kg, route oral; conditions: in vivo; in short: as §1
Mus musculus [10] = test: (§2) Phototoxicity in Swiss albino mouse assessed as erythema incidence at 140 mg/kg, po after 48 hrs of irradiation; type: organism-based; parameters: dose 140 mg/kg, route oral; conditions: in vivo; in short: as §1
Mus musculus [11] = test: as §2; type: organism-based; parameters: dose 140 mg/kg, route oral; conditions: in vivo; in short: as §1; remark: listed apart in the source
Mus musculus [12] = test: Phototoxicity in Swiss albino mouse assessed as erythema incidence at 140 mg/kg, po after 96 hrs of irradiation; type: organism-based; parameters: dose 140 mg/kg, route oral; conditions: in vivo; in short: as §1
Mus musculus [13] = test: Phototoxicity in Swiss albino mouse assessed as erythema incidence at 140 mg/kg, po after 4 hrs of irradiation; type: organism-based; parameters: dose 140 mg/kg, route oral; conditions: in vivo; in short: as §1
[14] = tested on: Mycobacterium tuberculosis; test: Antimycobacterial activity against Mycobacterium tuberculosis ATCC 35801 infected in CD1 mouse assessed as bacterial load in lungs at 50 mg/kg, ip after 10 days; type: functional; conditions: route intraperitoneal
In short: (§3)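 Female CD-1 mice, 6 weeks old, six per group, infected IV via caudal vein with ~10⁷ viable organisms. Intraperitoneal treatment started 10 days after inoculation and ran 10 days. At 35 days post-infection, spleens and right lungs were homogenised and serially 10-fold diluted onto 7H10 agar, incubated 4 weeks at 37 °C in ambient air. CFU compared with vehicle-treated controls.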

[15] = tested on: Mycobacterium tuberculosis; test: Antimycobacterial activity against Mycobacterium tuberculosis ATCC 35801 infected in CD1 mouse assessed as bacterial load in spleen at 50 mg/kg, ip after 10 days; type: functional; conditions: route intraperitoneal; in short: as §3

SMILES	MIC [1] [µM]	IC50 (Vero) [µM]	IC50 [2] [µM]	MIC [3] [µM]	further results
COc1c(N2CCSCC2)c(F)c([N+](=O)[O-])c2c(=O)c(C(=O)O)cn(C3CC3)c12	3.68 (≈ 1.56 µg/mL)	148	> 118	1.84 (≈ 0.779 µg/mL)	–
COc1c(N2CC(C)OC(C)C2)c(F)c([N+](=O)[O-])c2c(=O)c(C(=O)O)cn(C3CC3)c12 (stereo not given)	1.79 (≈ 0.779 µg/mL)	144	115	0.89 (≈ 0.388 µg/mL)	Activity (Mus musculus [4]): 0.29 mm; Activity (Mus musculus [5]): 0.35 mm; Activity (Mus musculus [6]): 0.36 mm; Activity (Mus musculus [7]): 0.34 mm; Activity (Mus musculus [8]): 0.33 mm; Activity (Mus musculus [9]): Non-toxic; Activity (Mus musculus [10]): Non-toxic; Activity (Mus musculus [11]): Non-toxic; Activity (Mus musculus [12]): Non-toxic
COc1c(N2CCc3ccccc3C2C(=O)NC(C)(C)C)c(F)c([N+](=O)[O-])c2c(=O)c(C(=O)O)cn(C3CC3)c12 (stereo not given)	2.82 (≈ 1.56 µg/mL)	113	> 90.5	1.41 (≈ 0.779 µg/mL)	–
COc1c(N2CCN(Cc3ccc4c(c3)OCO4)CC2)c(F)cc2c(=O)c(C(=O)O)cn(C3CC3)c12	3.15 (≈ 1.56 µg/mL)	126	> 101	1.57 (≈ 0.778 µg/mL)	–
COc1c(N2CCN(C(=O)C3COc4ccccc4O3)CC2)c(F)c([N+](=O)[O-])c2c(=O)c(C(=O)O)cn(C3CC3)c12 (stereo not given)	2.74 (≈ 1.56 µg/mL)	110	> 87.9	1.37 (≈ 0.779 µg/mL)	–
COc1c(N2CCC(n3c(=O)[nH]c4cc(Cl)ccc43)CC2)c(F)cc2c(=O)c(C(=O)O)cn(C3CC3)c12	5.94 (≈ 3.13 µg/mL)	–	–	5.94 (≈ 3.13 µg/mL)	–
COc1c(N2CCc3ccccc3C2C(=O)NC(C)(C)C)c(F)cc2c(=O)c(C(=O)O)cn(C3CC3)c12 (stereo not given)	49.3 (≈ 25 µg/mL)	–	–	12.3 (≈ 6.25 µg/mL)	–
COc1c(N2CCC(n3c(=O)[nH]c4cc(Cl)ccc43)CC2)c(F)c([N+](=O)[O-])c2c(=O)c(C(=O)O)cn(C3CC3)c12	10.9 (≈ 6.25 µg/mL)	–	–	5.47 (≈ 3.13 µg/mL)	–
COc1c(N2CCN(C(=O)C3COc4ccccc4O3)CC2)c(F)cc2c(=O)c(C(=O)O)cn(C3CC3)c12 (stereo not given)	1.49 (≈ 0.78 µg/mL)	119	57.3	1.49 (≈ 0.78 µg/mL)	Activity (Mus musculus [4]): 0.31 mm; Activity (Mus musculus [5]): 0.32 mm; Activity (Mus musculus [6]): 0.33 mm; Activity (Mus musculus [7]): 0.33 mm; Activity (Mus musculus [8]): 0.32 mm; Activity (Mus musculus [13]): Non-toxic; Activity (Mus musculus [9]): Non-toxic; Activity (Mus musculus [10]): Non-toxic; Activity (Mus musculus [11]): Non-toxic; Activity (Mus musculus [12]): Non-toxic
COc1c(N2CCSCC2)c(F)cc2c(=O)c(C(=O)O)cn(C3CC3)c12	4.12 (≈ 1.56 µg/mL)	165	–	2.06 (≈ 0.78 µg/mL)	–
COc1c(N2CCNC(C)C2)c(F)cc2c(=O)c(C(=O)O)cn(C3CC3)c12 (stereo not given) [GATIFLOXACIN]	2.08 (≈ 0.781 µg/mL)	> 155	–	1.04 (≈ 0.39 µg/mL)	Activity [14]: 6.02; Activity [15]: 6.92
COc1c(N2COCC2(C)C)c(F)c([N+](=O)[O-])c2c(=O)c(C(=O)O)cn(C3CC3)c12	3.7 (≈ 1.56 µg/mL)	148	–	1.85 (≈ 0.78 µg/mL)	–
COc1c(N2CC(C)OC(C)C2)c(F)cc2c(=O)c(C(=O)O)cn(C3CC3)c12 (stereo not given)	16 (≈ 6.25 µg/mL)	160	–	3.99 (≈ 1.56 µg/mL)	–
COc1c(N2CCN(C(c3ccccc3)c3ccc(Cl)cc3)CC2)c(F)c([N+](=O)[O-])c2c(=O)c(C(=O)O)cn(C3CC3)c12 (stereo not given)	10.3 (≈ 6.25 µg/mL)	103	–	1.28 (≈ 0.777 µg/mL)	–
COc1c(N2CCC(N3CCCCC3)CC2)c(F)c([N+](=O)[O-])c2c(=O)c(C(=O)O)cn(C3CC3)c12	12.8 (≈ 6.25 µg/mL)	–	–	6.41 (≈ 3.13 µg/mL)	–
COc1c(N2CCC(O)(c3ccc(Cl)cc3)CC2)c(F)cc2c(=O)c(C(=O)O)cn(C3CC3)c12	12.8 (≈ 6.25 µg/mL)	–	–	6.43 (≈ 3.13 µg/mL)	–
COc1c(N2CCN(C)C(c3ccccc3)C2)c(F)c([N+](=O)[O-])c2c(=O)c(C(=O)O)cn(C3CC3)c12 (stereo not given)	6.3 (≈ 3.13 µg/mL)	126	–	3.14 (≈ 1.56 µg/mL)	–
COc1c(N2CCC(N3CCCCC3)CC2)c(F)cc2c(=O)c(C(=O)O)cn(C3CC3)c12	14.1 (≈ 6.25 µg/mL)	–	–	7.06 (≈ 3.13 µg/mL)	–
